Each molecule was assayed against Beta-lactamase TEM (Escherichia coli, UniProt P62593) (assay: Inhibition constant (Ki) for TEM-1 beta-lactamase).
Summary of the method: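 Partially purified plasmid pBR322-encoded TEM-1 β-lactamase; computerized microacidimetric assay at pH 7, 37 °C. Time-dependent inactivation was checked by monitoring activity after enzyme preincubation with inhibitor at 1 to 100 concentrations.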

Beta-lactamase TEM, sequence (P62593 whole entry): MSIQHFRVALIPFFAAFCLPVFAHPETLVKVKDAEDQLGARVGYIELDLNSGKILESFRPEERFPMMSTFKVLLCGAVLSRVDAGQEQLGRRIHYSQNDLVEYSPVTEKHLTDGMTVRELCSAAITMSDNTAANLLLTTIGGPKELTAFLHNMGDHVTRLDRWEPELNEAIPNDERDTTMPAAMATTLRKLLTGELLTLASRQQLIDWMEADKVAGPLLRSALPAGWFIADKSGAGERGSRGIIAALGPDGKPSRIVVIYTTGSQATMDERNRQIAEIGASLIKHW

Row | SMILES | Ki [µM]
1 | O=C(O)c1ccc2c(c1)N1C(=O)CC1CC2Cl (stereo unspecified) | 50
2 | Cc1ccc(C(=O)O)cc1N1CC(Br)(Br)C1=O | 160
3 | Cc1ccc(C(=O)O)cc1N1CCC1=O | 10
4 | Cc1ccc(C(=O)O)cc1N1CC(F)(Br)C1=O (stereo unspecified) | 60
5 | O=C(O)c1ccc2c(c1)N1C(=O)CC1CC2F (stereo unspecified) | 39
6 | Cc1ccc(C(=O)O)cc1N1CC(F)C1=O (stereo unspecified) | 20
7 | O=C(O)c1ccc2c(c1)N1C(=O)CC1CC2 (stereo unspecified) | 20
8 | Cc1ccc(C(=O)O)cc1N1CC(F)(F)C1=O | 83
9 | Cc1ccc(C(=O)O)cc1N1CC(Br)C1=O (stereo unspecified) | 40
10 | Cc1onc(-c2ccccc2Cl)c1C(=O)N[C@@H]1C(=O)N2[C@@H]1SC(C)(C)[C@@H]2C(=O)O [CLOXACILLIN] | 13
11 | CC1(C)S[C@@H]2[C@H](NC(=O)Cc3ccccc3)C(=O)N2[C@H]1C(=O)O [PENICILLIN G] | 20

From ChEMBL document CHEMBL1124033, “N-aryl 3-halogenated azetidin-2-ones and benzocarbacephems, inhibitors of beta-lactamases” (J Med Chem, 1988)
